# Experimental data: ChEMBL document CHEMBL4038313, “Expanding the Antiviral Spectrum of 3-Fluoro-2-(phosphonomethoxy)propyl Acyclic Nucleoside Phosphonates: Diamyl Aspartate Amidate Prodrugs” (J Med Chem, 2017)
# Experiments:
# [1] = test system: Human immunodeficiency virus 1; test: Antiviral activity against CXCR4-tropic HIV-1 NL4-3 infected in human TZM-bl cells assessed as inhibition of virus-induced cytopathic effect preincubated with cells for 30 mins followed by viral infection measured after 48 hrs in presence of p-24 HIV-1 Ag by luciferase reporter gene assay; format: functional, cell-based; conditions: Human immunodeficiency virus 1, NL4-3, TZM-bl
# Summary of the method: (§1)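 TZM-bl cells, 1 × 10^4 per well in DMEM with 10% FBS and 10 mM […], incubated 30 min at 37 °C with compound. Then HIV-1 NL4.3 (X4) or BaL (R5) added at 100 pg p24 Ag per well. After 48 h, cells lysed with luciferase substrate. Tat-induced luminescence read after 10 min dark incubation as a measure of replication.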
# [2] = test system: Human immunodeficiency virus 1; test: Antiviral activity against CCR5 tropic HIV1 BaL infected in human TZM-bl cells assessed as inhibition of virus-induced cytopathic effect preincubated with cells for 30 mins followed by viral infection measured after 48 hrs in presence of p-24 HIV-1 Ag by luciferase reporter gene assay; format: functional, cell-based; conditions: Human immunodeficiency virus 1, BaL; summary of the method: as §1
# [3] = Cytotoxicity against human TZM-bl cells assessed as cell viability by tetrazolium dye assay; format: cell-based
# [4] = Selectivity index, ratio of CC50 for human TZM-bl cells to EC50 for CXCR4-tropic HIV-1 NL4-3 infected in human TZM-bl cells; format: toxicity, cell-based; conditions: read-out: Ratio CC50/EC50
# [5] = Selectivity index, ratio of CC50 for human TZM-bl cells to EC50 for CCR5 tropic HIV1 BaL infected in human TZM-bl cells; format: toxicity, cell-based; conditions: read-out: Ratio CC50/EC50
# Hepatitis B virus = test: Antiviral activity against HBV ayw1 infected in human HepG2(2.2.15) cells assessed as reduction in viral replication by measuring extracellular viral DNA copy number after 6 days by real-time qPCR method; format: functional, cell-based; conditions: ayw1, HepG2 2.2.15, 144 h
# Summary of the method: (§2)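 HepG2.2.15 cells (two copies of HBV ayw1 genome), 1.5 × 10^4/well in DMEM with 2% FBS and 380 μg/mL G418. After 16–24 h, compound added in triplicate, medium with compound renewed at day 3. Supernatant collected at day 6, Pronase-treated, and extracellular HBV DNA measured by TaqMan qPCR (precore/core) against an HBV DNA standard curve. EC50/EC90 derived; CC50 by MTS uptake.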
# [6] = Cytotoxicity against human HepG2.2.15 cells assessed as cell viability by tetrazolium dye uptake assay; format: cell-based, HepG2 2.2.15
# Summary of the method: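 HepG2.2.15 cells (two integrated copies of HBV ayw1 genome) were seeded at 1.5 × 10^4 cells/well in DMEM with 2% FBS, 380 μg/mL G418, glutamine, antibiotics and nonessential amino acids. After 16−24 h, medium with various compound concentrations was added in triplicate and renewed on day 3. After 6 days of treatment, viability was read by MTS uptake and CC50 was calculated.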
# [7] = Selectivity index, ratio of CC50 for HepG2.2.15 cells to EC50 for HBV ayw1 infected in human HepG2(2.2.15) cells assessed as reduction in viral replication by measuring extracellular viral DNA copy; summary of the method: as §2
# Human betaherpesvirus 5 [8] = test: Antiviral activity against Human cytomegalovirus AD169 infected in HEL cells assessed as inhibition of virus-induced cytopathic effect; format: functional, cell-based; conditions: Human betaherpesvirus 5, AD169, HEL
# Summary of the method: (§3)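 HEL fibroblast monolayers inoculated with 100 CCID50 HCMV (AD-169, Davis) or 20 PFU VZV (TK+ Oka, TK− 07-1). Adsorbed 1–2 h, inoculum removed, then incubated with compound dilutions. HCMV cytopathicity or VZV plaques scored once untreated infected controls reached completion. EC50 is 50% reduction. SI is CC50/EC50, and the potency ratio is the ratio of EC50s.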
# Human betaherpesvirus 5 [9] = test: Antiviral activity against HCMV Davis strain infected in HEL cells assessed as inhibition of virus-induced cytopathic effect; format: functional, cell-based; conditions: Human betaherpesvirus 5, Davis; summary of the method: as §3
# Human alphaherpesvirus 3 [10] = test: Antiviral activity against thymidine kinase expressing Varicella-Zoster virus Oka strain assessed as inhibition of plaque formation; format: functional; conditions: Human alphaherpesvirus 3, strain Oka vaccine; summary of the method: as §3
# Human alphaherpesvirus 3 [11] = test: Antiviral activity against thymidine kinase deficient Varicella-Zoster virus 07-1 infected in HEL cells assessed as inhibition of plaque formation; format: functional, cell-based; conditions: Human alphaherpesvirus 3, 07-1, HEL; summary of the method: as §3
# [12] = Cytotoxic activity against HEL cells assessed as alteration of cell morphology after 3 days by microscopic method; format: cell-based; conditions: human
# Summary of the method: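 HEL cells with compound; MCC is the lowest concentration giving microscopically detectable alteration of cell morphology.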
# [13] = test system: Human immunodeficiency virus 1; test: Antiviral activity against CXCR4-tropic HIV-1 NL4-3 infected in human PHA-stimulated PBMC assessed as inhibition of viral replication by measuring reduction in p24 antigen production preincubated with cells for 30 mins followed by viral infection measured on day 10 post infection in presence of IL-2 by ELISA; format: functional; conditions: Human immunodeficiency virus 1, NL4-3
# Summary of the method: (§4)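 PBMCs stimulated with 2 μg/mL PHA for 3 days at 37 °C, then 5 × 10^5 cells/ml preincubated 30 min at 37 °C with serial compound dilutions plus 2 ng/mL IL-2. Infected with 1500 pg/well HIV-1 BaL or 500 pg/well other isolates. IL-2 re-added on days 3 and 6. Supernatant p24 Ag measured by ELISA at day 10. EC50 is 50% inhibition of replication.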
# [14] = test system: Human immunodeficiency virus 1; test: Antiviral activity against CCR5 tropic HIV1 BaL infected in human PHA-stimulated PBMC assessed as inhibition of viral replication by measuring reduction in p24 antigen production preincubated with cells for 30 mins followed by viral infection measured on day 10 post infection in presence of IL-2 by ELISA; format: functional; conditions: Human immunodeficiency virus 1, BaL; summary of the method: as §4
# [15] = Cytotoxicity against human PHA-stimulated PBMC assessed as cell viability by tetrazolium dye assay; format: cell-based
# [16] = Selectivity index, ratio of CC50 for human PHA-stimulated PBMC to IC50 for CXCR4-tropic HIV-1 NL4-3 infected in human PHA-stimulated PBMC
# [17] = Selectivity index, ratio of CC50 for human PHA-stimulated PBMCs to IC50 for CCR5 tropic HIV1 BaL infected in human PHA-stimulated PBMC
# [18] = Cytotoxic activity against HEL cells assessed as reduction in cell proliferation after 3 days by coulter counting method; format: cell-based; conditions: human
# Summary of the method: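 HEL cells seeded at 5 × 10^3/well, grown 24 h, then given compound for 3 days at 37 °C. Cell number counted by Coulter counter. CC50 is 50% reduction of proliferation relative to untreated controls, read from graphic plots.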
SMILES,EC50 [1],EC50 [2],CC50 [3],selectivity ratio [4],selectivity ratio [5],EC50 (Hepatitis B virus),EC90 (Hepatitis B virus),CC50 [6],Ratio CC50/EC50 [7],EC50 (Human betaherpesvirus 5 [8]),EC50 (Human betaherpesvirus 5 [9]),EC50 (Human alphaherpesvirus 3 [10]),EC50 (Human alphaherpesvirus 3 [11]),MCC at 72 h [12],IC50 [13],IC50 [14],CC50 [15],Ratio CC50/IC50 [16],Ratio CC50/IC50 [17],CC50 at 72 h [18]
Cc1cn(C[C@@H](CF)OCP(=O)(O)O)c(=O)[nH]c1=O,56.8 µM,> 100 µM,> 100 µM,> 2,1,> 100 µM,> 100 µM,> 100 µM,1,> 338 µM,> 338 µM,> 338 µM,338 µM,> 338 µM,–,–,–,–,–,–
Cc1cn(C[C@H](CF)OCP(=O)(O)O)c(=O)[nH]c1=O,54.8 µM,> 100 µM,> 100 µM,> 2,1,> 100 µM,> 100 µM,> 100 µM,1,> 338 µM,> 338 µM,> 338 µM,> 338 µM,> 338 µM,–,–,–,–,–,–
Nc1ccn(C[C@H](CF)OCP(=O)(O)O)c(=O)n1,54.1 µM,> 100 µM,> 100 µM,> 2,1,> 100 µM,> 100 µM,> 100 µM,1,> 356 µM,> 356 µM,> 356 µM,> 356 µM,> 356 µM,–,–,–,–,–,–
CCCCCOC(=O)C[C@H](NP(=O)(CO[C@@H](CF)Cn1ccc(N)nc1=O)Oc1ccccc1)C(=O)OCCCCC (stereo partly drawn),> 54.2 µM,> 54.2 µM,54.2 µM,< 1,< 1,28 µM,91.5 µM,33.5 µM,1,> 32.6 µM,> 32.6 µM,> 32.6 µM,> 32.6 µM,32.6 µM,–,–,–,–,–,–
CCCCCOC(=O)C[C@H](NP(=O)(CO[C@@H](CF)Cn1cc(C)c(=O)[nH]c1=O)Oc1ccccc1)C(=O)OCCCCC (stereo partly drawn),> 100 µM,> 100 µM,> 100 µM,1,1,47 µM,> 100 µM,34.2 µM,<1,> 31.9 µM,> 31.9 µM,31.9 µM,12.7 µM,31.9 µM,–,–,–,–,–,–
Nc1ncnc2c1ncn2C[C@H](CF)OCP(=O)(O)O,29.2 µM,30.7 µM,> 100 µM,> 3,> 3,11.2 µM,> 100 µM,> 100 µM,>9,> 328 µM,> 328 µM,172 µM,> 328 µM,> 328 µM,4.04 µM,11.9 µM,93.9 µM,23,8,–
Nc1nc(O)c2ncn(C[C@H](CF)OCP(=O)(O)O)c2n1,4.57 µM,6.65 µM,> 100 µM,> 22,> 15,0.49 µM,82.5 µM,> 100 µM,>204,139 µM,62.3 µM,62.3 µM,62.3 µM,> 311 µM,1.42 µM,6.41 µM,93.1 µM,66,14.5,–
Nc1nc2c(ncn2COCCO)c(=O)[nH]1 [ACYCLOVIR],–,–,–,–,–,–,–,–,–,–,–,3.02 µM,20.7 µM,> 444 µM,–,–,–,–,–,> 444 µM
O=c1[nH]c(=O)n([C@H]2C[C@H](O)[C@@H](CO)O2)cc1/C=C/Br [BRIVUDINE],–,–,–,–,–,–,–,–,–,–,–,0.055 µM,5.21 µM,> 300 µM,–,–,–,–,–,> 300 µM
Nc1ccn(C[C@@H](CO)OCP(=O)(O)O)c(=O)n1 [CIDOFOVIR],–,–,–,–,–,–,–,–,–,2.49 µM,3.74 µM,–,–,> 358 µM,–,–,–,–,–,> 358 µM
Nc1nc2c(ncn2COC(CO)CO)c(=O)[nH]1 [GANCICLOVIR],–,–,–,–,–,–,–,–,–,–,16.5 µM,–,–,> 391 µM,–,–,–,–,–,> 391 µM
CC(C)OC(=O)[C@H](C)N[P@](=O)(CO[C@H](C)Cn1cnc2c(N)ncnc21)Oc1ccccc1 [TENOFOVIR ALAFENAMIDE],–,–,–,–,–,–,–,–,–,–,–,–,–,–,0.001 µM,0.01 µM,1.32 µM,1320,132,–
